Bioassay records: PubChem, Johns Hopkins Ion Channel Center
Most compounds without a hit are left out; they make up all but 3.8% or so of the library.
hERG rescue = compounds protecting human hERG from proarrhythmic drug block. activation (rescue from dofetilide block), less the hit threshold, % at 10 µM. 310,000 tested, 0.51% active. AID 1511. Q12809. CHO-hERG, FluxOR thallium flux, dofetilide IC70 present;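 active = activation above the mean of controls blocked by dofetilide plus 5 SD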;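 note: thallium influx through hERG after potassium depolarization seen as dye fluorescence rise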
Kir21 inh = Kir2.1 (mouse) channel inhibition. P35561. 310,000 tested, 0.85% active. HEK293-Kir2.1, FluxOR thallium flux fluorescence; stronger effect = lower value. B-score at 10 µM;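 active = fluorescence ratio B-score at or below minus 3 SD of library scores, with starting-brightness B-score within 2 SD, cut at about -4.2 in these data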;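 note: channel flux triggered by added potassium and thallium sulfate stimulus; B-score of peak minus minimum fluorescence over baseline after thallium stimulus; more negative B-score means stronger Kir2.1 block with less thallium influx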
KCNQ1 pot = potentiates or activates the human KCNQ1 potassium channel; P51787; CHO-K1 KCNQ1, thallium flux FluxOR fluorescence; stronger effect = higher value; B-score at 10 µM; 310,000 tested, 0.35% active; AID 2648;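 active = fluorescence ratio B-score, a plate-corrected score, at least three library SD, with initial intensity B-score within 5 SD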
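assay system = CHO-K1 cells stably expressing KCNQ1 | medium = assay buffer, equal DMSO in all wells | timing = 37 °C overnight plating, 90-min dark dye load, 20-min compound pretreatment | measured by = kinetic FluxOR thallium fluorescence, 10-s 1-Hz baseline, 110-s post-stimulus read | measure = fluorescence change relative to baseline, converted to B score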
KCNQ1 inh = blocks the human KCNQ1 potassium channel; CHO-K1 KCNQ1, FluxOR thallium flux fluorescence; stronger effect = higher value; B-score at 10 µM; 310,000 tested, 1.3% active; AID 2642;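 active = compounds whose thallium flux B-score, printed positive for inhibition, exceeds three library SD while starting fluorescence stays within three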;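 note: channel opened by potassium depolarization with thallium stimulus after 20 min compound exposure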
KCNK3 inh = human KCNK3 channel inhibition, primary screen. O14649. CHO-KCNK3 thallium flux, FluxOR fluorescence; stronger effect = lower value. B-score at 10 µM. 340,000 tested, 0.84% active. AID 602410;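 active = B-score under library mean minus 4 SD, starting fluorescence ratio at most library mean plus 5 SD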;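 note: more negative B-score means stronger inhibition of thallium flux through KCNK3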
KCNK9 inh = blocks the human KCNK9 two-pore domain potassium channel. B-score at 10 µM. HEK293 KCNK9, FluxOR thallium flux fluorescence; stronger effect = lower value. Q9NPC2. 310,000 tested, 1.2% active;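 active = ratio B-score over 3 SD below the library mean, with starting fluorescence within 5 SD of its mean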;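 note: negative B-score means less thallium flux so channel inhibition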
KCNK9 block conf = human KCNK9 inhibitor confirmation | shares compounds with KCNK9 inh | HEK293 KCNK9 cells, FluxOR thallium flux fluorescence | inhibition, % at 10 µM | 4,900 tested, 43% active | AID 492992;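 active = thallium signal inhibited by more than 5 SD of the compound-free buffer control wells, on both duplicate plates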;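 note: 0% = assay buffer control wells without compound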
Kir21 sel = mouse Kir2.1 off-target activity of KCNK9 modulators; shares compounds with KCNK9 inh; Kir2.1 cells, FluxOR thallium flux fluorescence; inhibition, % at 10 µM; 4,900 tested, 4% active; AID 492993;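 active = thallium signal drop more than 5 SD beyond the mean of the no-compound control wells, seen in both duplicate plates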;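 note: signal is fluorescence rise after thallium addition divided by baseline fluorescence; plate controls were assay buffer only for no effect and full block by chlorpromazine control for full effect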
HEK293 Tl ctr = second counter-screen for KCNK9 modulators: effect in non-induced cells | non-induced KCNK9-HEK293, FluxOR thallium flux | 4,900 tested, 40% active | shares compounds with KCNK9 inh | inhibition, % at 10 µM;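 active = thallium signal drop beyond 5 SD of the untreated control mean, on both duplicate plates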;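 note: plate controls were buffer only IC0 wells for no effect and SID17386958 at its maximal inhibitory level for full effect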
An asterisk follows results filed as active; i = inactive; · = not tested or not shown.

SMILES	hERG rescue	Kir21 inh	KCNQ1 pot	KCNQ1 inh	KCNK3 inh	KCNK9 inh	KCNK9 block conf	Kir21 sel	HEK293 Tl ctr
Cc1ccc2cc(C)c(N3CCN(c4ccccn4)CC3)nc2c1	-8.5	-0.15	i	i	i	i	i	i	26.0%*
O=C(NCCNCc1ccc(F)cc1)c1ccco1	-3.6	-1.41	i	i	i	i	·	·	·
COC(=O)c1ccc(COc2ccccc2/C=C(\C#N)C(=O)Nc2c(C)cccc2C)cc1	-12.8	-0.01	i	i	i	-13.2*	76.0%*	i	34.0%*
COc1ccccc1N1CCN(Cc2ccc(-c3ccccc3[N+](=O)[O-])o2)CC1	-24.1	-0.49	i	i	i	i	i	i	i
Cc1cc(Nc2ccccc2)nn1C(=O)c1ccccc1	-3.3	0.11	i	i	i	i	·	·	·
CCOC(=O)C1=NN(C(=O)c2ccco2)C2(CC2)C1	-1.7	-0.11	i	i	i	i	·	·	·
CCN(CC)S(=O)(=O)c1ccc2c(c1)nc(SC(C)C(=O)NCC1CCCO1)n2CC (centres undefined)	-10.8	0.39	i	i	i	i	i	i	i
COc1ccccc1/C=C/CN1CCCC(CO)(Cc2cccc(Cl)c2)C1 (centres undefined)	-18.7	0	i	i	i	i	i	i	i
CCOC(=O)C1=C(C)N(C)C(=O)NC1c1c(C)nn(-c2ccc(C)cc2)c1Cl (centres undefined)	-11.8	-0.05	i	i	i	i	i	i	i
COc1cc(C)ccc1OCc1cc(C(=O)N2CCC(c3ccc(F)cc3)C2)no1 (centres undefined)	-7.5	0.71	i	i	i	i	i	i	i
COc1ccc(-c2n(Cc3ccccc3)c3ccccc3[n+]2Cc2ccccc2)cc1	-11.3	-1.38	i	8*	i	-10.7*	i	43.0%*	i
CC1CCc2sc3ncnc(N4CCN(C)CC4)c3c2C1 (centres undefined)	-2.9	-0.45	i	i	i	i	·	·	·
O=C(NNS(=O)(=O)c1ccc(C(F)(F)F)cc1)c1cnn(-c2ccccc2)c1C(F)(F)F	-14.0	-0.61	i	i	i	i	·	·	·
COc1ccc2nc(N3C(=O)CNC3=S)sc2c1	-6.4	0.76	i	i	i	i	·	·	·
Cc1ccc(C2CC2C(=O)NNC(=S)Nc2cccc(C)c2)cc1 (centres undefined)	0.0	-0.33	i	i	i	i	i	i	i
CC(=O)n1cc([C@H]2C=C(C(=O)NCc3ccccc3)O[C@@H](OCCCCO)C2)c2ccccc21	-13.0	-0.36	i	i	i	i	i	i	i
CCOc1ccccc1Oc1cn[nH]c1-c1ccc(O)cc1O	-10.9	-1.78	i	i	i	-10.4*	32.5%*	i	i
N#Cc1ccsc1NC(=O)CN1CCN(c2ccc(O)cc2)CC1	-2.0	-0.52	i	i	i	i	·	·	·
C=CCNC(=S)N1CCC(C(=O)c2ccc(Cl)cc2)CC1	-4.1	0.13	i	i	i	i	·	·	·
N#Cc1c(SCC(=O)O)nc(N2CCCCC2)c2c1CCCC2	-4.2	2.42	i	i	i	i	·	·	·
CC(C)C(Sc1nc(-c2ccccc2)cc(-c2ccccc2)c1C#N)C(=O)O (centres undefined)	-10.7	0.1	i	i	i	i	i	i	i
O=C(CNCCc1ccc(F)cc1)Nc1cc(F)ccc1F	-3.3	-0.67	i	i	i	i	·	·	·
